According to ChEMBL document CHEMBL3992563, “Piperazines as nootropic agents: New derivatives of the potent cognition-enhancer DM235 carrying hydrophilic substituents” (Bioorg Med Chem, 2017):

How the values were obtained:
Mus musculus [1] = assay: (§1) Cognition enhancing effect in sc dosed CD-1 albino mouse assessed as reversal of scopolamine-induced amnesia treated 20 mins prior to training session followed by scopolamine challenge immediately after training session by passive avoidance test; format: functional; conditions: CD-1, sc, read-out: MED
Procedure, shortened: (§2)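 Mouse passive-avoidance test using a modified Jarvik–Kopp protocol. Drug in saline with 10% DMSO, given s.c. 20 min before training in a 1:10 dilution series up to 10 mg/kg. Scopolamine 1.5 mg/kg i.p. given right after the punishment/training session. Saline controls got an extra saline injection. Each value is the mean of 12–14 mice; the read-out is minimal effective dose.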

[2] = Stability in Sprague-Dawley rat plasma assessed as parent compound remaining at 1 uM after 60 mins by LC-MS/MS analysis; format: ADME, cell-free; conditions: read-out: Stability
Procedure, shortened: (§3)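 Analyte at 1 µM final in PBS or in plasma from male Sprague-Dawley rats (plasma stored at −80 °C), incubated at 37 °C. Sampled in triplicate at 0, 30, 60 and 120 min, then internal standard added. Quantified by ESI-positive LC-MS/MS in MRM mode (C18 column, formic acid/acetonitrile gradient) against calibration from 0–1.00 µM. Enalapril checked plasma hydrolytic activity; t1/2 extrapolated from concentration-time curves.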

Mus musculus [3] = assay: Potency index, ratio of piracetam MED to compound MED for cognition enhancing effect in sc dosed CD-1 albino mouse; format: functional
Mus musculus [4] = assay: Toxicity in sc dosed CD-1 albino mouse assessed as effect on motor co-ordination at cognition enhancing MED by rota rod test; format: organism-based; conditions: in vivo
[5] = Half life in PBS at 1 uM by LC-MS/MS analysis; format: physicochemical; procedure, shortened: as §3
Mus musculus [6] = assay: Toxicity in sc dosed CD-1 albino mouse assessed as effect on spontaneous motility at cognition enhancing MED by hole-board test; format: organism-based; conditions: in vivo
Mus musculus [7] = assay: Toxicity in sc dosed CD-1 albino mouse assessed as gross behavior abnormality at cognition enhancing MED; format: organism-based; conditions: in vivo
[8] = Half life in Sprague-Dawley rat plasma at 1 uM by LC-MS/MS analysis; format: ADME, cell-free; procedure, shortened: as §3
Mus musculus [9] = assay: as §1, with “amnesia by measuring difference between training session and retention session time at MED” for “amnesia”; format: functional; procedure, shortened: as §2
[10] = Stability in Sprague-Dawley rat plasma assessed as parent compound remaining at 1 uM after 2 hrs by LC-MS/MS analysis; format: ADME, cell-free; conditions: read-out: Stability; procedure, shortened: as §3
Plasma [11] = assay: Drug metabolism in Sprague-Dawley rat plasma assessed as 1-(4-Benzoyl-3-(hydroxymethyl)piperazin-1-yl)propan-1-one formation at 1 uM after 60 mins by LC-MS/MS analysis; format: ADME, cell-free; conditions: 1 h; procedure, shortened: as §3
Plasma [12] = assay: Drug metabolism in Sprague-Dawley rat plasma assessed as 1-(4-(4-Fluorophenylsulfonyl)-3-(hydroxymethyl)piperazin-1-yl)ethanone formation at 1 uM after 60 mins by LC-MS/MS analysis; format: ADME, cell-free; conditions: 1 h; procedure, shortened: as §3
Plasma [13] = assay: Drug level in Sprague-Dawley rat plasma treated with (1-Acetyl-4-(4-fluorophenylsulfonyl)piperazin-2-yl)methyl acetate at 1 uM after 60 mins by LC-MS/MS analysis; format: ADME, cell-free; conditions: 1 h; procedure, shortened: as §3
Plasma [14] = assay: Drug level in Sprague-Dawley rat plasma treated with (1-Benzoyl-4-propionylpiperazin-2-yl)methyl acetate at 1 uM after 60 mins by LC-MS/MS analysis; format: ADME, cell-free; conditions: 1 h; procedure, shortened: as §3
Plasma [15] = assay: Drug metabolism in Sprague-Dawley rat plasma assessed as 1-(4-Benzoyl-2-(hydroxymethyl)piperazin-1-yl)propan-1-one formation at 1 uM after 60 mins by LC-MS/MS analysis; format: ADME, cell-free; conditions: 1 h; procedure, shortened: as §3
Mus musculus [16] = assay: Cognition enhancing effect in […] mouse assessed as reversal of scopolamine-induced amnesia by measuring difference between training session and retention session time at MED treated 20 mins prior to training session followed by scopolamine challenge immediately after training session by passive avoidance test
Mus musculus [17] = assay: Cognition enhancing effect in ip dosed mouse assessed as reversal of scopolamine-induced amnesia treated 20 mins prior to training session followed by scopolamine challenge immediately after training session by passive avoidance test; format: functional; conditions: read-out: MED

Structure (SMILES) | minimal effective dose (Mus musculus [1]) [mg/kg] | Ratio (Mus musculus [3]) | Activity (Mus musculus [4]) | half-life at 1 µM [5] [h] | Activity (Mus musculus [6]) | Activity (Mus musculus [7]) | half-life at 1 µM [8] [h] | Time (Mus musculus [9]) [s] | other results
CCOC(=O)C1CN(C(=O)CC)CCN1C(=O)c1ccccc1 (stereo unspecified) | 1 | 3 - 300 | Non-Toxic | ≥ 4 | Non-Toxic | Non-Toxic | 0.433 | 56.6 | remaining at 1 h, 1 µM [2]: < 50%
CCOC(=O)C1CN(C(=O)c2ccccc2)CCN1C(=O)CC (stereo unspecified) | 1 | 3 - 300 | Non-Toxic | ≥ 4 | Non-Toxic | Non-Toxic | 0.2 | 51.1 | remaining at 1 h, 1 µM [2]: < 50%
CCC(=O)N1CCN(C(=O)c2ccccc2)[C@@H](CO)C1 | 1 | – | – | – | – | – | – | 55 | –
CCC(=O)N1CCN(C(=O)c2ccccc2)C(COC(C)=O)C1 (stereo unspecified) | > 10 | – | Non-Toxic | ≥ 4 | Non-Toxic | Non-Toxic | 1.67 | – | remaining at 2 h, 1 µM [10]: 50%; Drug metabolism (Plasma [11]): Metabolite_Detected
CC(=O)OCC1CN(C(C)=O)CCN1S(=O)(=O)c1ccc(F)cc1 (stereo unspecified) | 0.1 | 3 - 300 | Non-Toxic | ≥ 4 | Non-Toxic | Non-Toxic | 0.483 | 56.8 | remaining at 2 h, 1 µM [10]: ≤ 10%; Drug metabolism (Plasma [12]): Metabolite_Detected
CC(=O)N1CCN(S(=O)(=O)c2ccc(F)cc2)CC1CO (stereo unspecified) | 10 | 3 - 300 | Non-Toxic | ≥ 4 | Non-Toxic | Non-Toxic | ≥ 4 | 48 | Drug metabolism (Plasma [13]): Metabolite_Detected
CC(=O)OC[C@@H]1CN(C(C)=O)CCN1S(=O)(=O)c1ccc(F)cc1 | 1 | – | – | – | – | – | – | 64.5 | –
CCC(=O)N1CCN(C(=O)c2ccccc2)C(CO)C1 (stereo unspecified) | 0.1 | 3 - 300 | Non-Toxic | ≥ 4 | Non-Toxic | Non-Toxic | ≥ 4 | 52.6 | Drug metabolism (Plasma [14]): Metabolite_Detected
CCC(=O)N1CCN(C(=O)c2ccccc2)CC1COC(C)=O (stereo unspecified) | 1 | 3 - 300 | Non-Toxic | ≥ 4 | Non-Toxic | Non-Toxic | 2.57 | 62.2 | remaining at 2 h, 1 µM [10]: 60%; Drug metabolism (Plasma [15]): Metabolite_Detected
CCOC(=O)C1CN(C(C)=O)CCN1S(=O)(=O)c1ccc(F)cc1 (stereo unspecified) | 0.1 | 3 - 300 | Non-Toxic | ≥ 4 | Non-Toxic | Non-Toxic | 0.35 | 55.7 | remaining at 1 h, 1 µM [2]: < 50%
CCOC(=O)[C@H](CCc1ccccc1)N[C@@H](C)C(=O)N1CCC[C@H]1C(=O)O [ENALAPRIL] | – | – | – | ≥ 4 | – | – | 1.57 | – | –
NC(=O)CN1CCCC1=O [PIRACETAM] | – | – | – | – | – | – | – | – | Time (Mus musculus [16]): 82.4 s; minimal effective dose (Mus musculus [17]): 30 mg/kg
CC(=O)NC1CCN(S(=O)(=O)c2ccc(F)cc2)CC1 [SAPUNIFIRAM] | – | – | – | – | – | – | – | – | minimal effective dose (Mus musculus [17]): 0.01 mg/kg
CCC(=O)N1CCN(C(=O)c2ccccc2)CC1 [SUNIFIRAM] | – | – | – | ≥ 4 | – | – | ≥ 4 | – | minimal effective dose (Mus musculus [17]): 0.001 mg/kg
O=C1CCC2CN(S(=O)(=O)c3ccc(F)cc3)CCN12 (stereo unspecified) [UNIFIRAM] | – | – | – | – | – | – | – | – | minimal effective dose (Mus musculus [17]): 0.001 mg/kg
